dFosB act-1: activators of delta FosB homodimer, primary screen, biochemical, fluorescence polarization, TAMRA-CDK5 oligo, single point; Protein FosB (Mus musculus), P13346; purified delta FosB; percent of positive-control signal above neutral wells; activation, % at 25 µM; 340,000 tested, 0.99% active;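 active = mean activation above about 17%, with every replicate also reaching it, limit read from the data, passing the limit was not always enough; inconclusive = only one of the two conditions met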
HTR2A ag: mouse Htr2a agonists via beta-arrestin recruitment, primary screen, cell-based, luminescence; 5-hydroxytryptamine receptor 2A (Mus musculus), P35363; CHO-K1 mHTR2A beta-arrestin complementation; percent of 30 µM serotonin response; AID 624169, 2012; 360,000 tested, 0.66% active; activation, % at 7.6 µM;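 active = activation above a run cutoff, the mean activation of all tested compounds plus 3 SD, cut at about 14% in these data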;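 also: 0% = plate median of compound wells and 100% = 30 µM serotonin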
Target sequence (P35363 whole entry, looked up): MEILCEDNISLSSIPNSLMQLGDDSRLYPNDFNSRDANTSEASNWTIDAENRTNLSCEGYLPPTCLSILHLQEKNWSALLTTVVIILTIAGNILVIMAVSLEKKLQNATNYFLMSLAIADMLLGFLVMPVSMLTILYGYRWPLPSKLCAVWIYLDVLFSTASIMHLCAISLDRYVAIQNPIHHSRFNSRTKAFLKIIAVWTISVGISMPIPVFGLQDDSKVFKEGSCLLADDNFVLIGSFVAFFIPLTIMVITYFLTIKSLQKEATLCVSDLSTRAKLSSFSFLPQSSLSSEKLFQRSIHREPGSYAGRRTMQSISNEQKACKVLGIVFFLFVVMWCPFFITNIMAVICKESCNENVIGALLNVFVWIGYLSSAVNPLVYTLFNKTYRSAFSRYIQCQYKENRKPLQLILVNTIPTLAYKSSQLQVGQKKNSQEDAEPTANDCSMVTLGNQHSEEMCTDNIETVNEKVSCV
IMP-1 inhibitor: IMP-1 metallo-beta-lactamase inhibitors, primary screen, biochemical, epi-absorbance readout, Pseudomonas aeruginosa enzyme; metallo-beta-lactamase IMP-1 (Pseudomonas aeruginosa); purified IMP-1, nitrocefin hydrolysis, epi-absorbance fluorescence; inhibition, % at 5.6 µM; 290,000 tested, 0.45% active; AID 1556, 2009;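 active = inhibition above the mean plus 3 SD of all compounds in the same screening run, cut at about 4.5% in these data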;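 also: 0% = IMP-1 with DMSO and 100% = DMSO wells lacking enzyme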
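Material – recombinant IMP-1 enzyme, purified · Amount – IMP-1 0.2 nM before substrate addition · Medium – HEPES buffer pH 7.1 with ZnSO4 and Brij 35 · Timing – 25 °C, 15 min preincubation, 25 min reaction · Measured by – plate fluorescence quenching by hydrolysis product, ex 480/em 530 nm · Read-out – percent enzyme inhibition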
VIM-2 inhibitor: VIM-2 metallo-beta-lactamase inhibitors, primary screen, biochemical, epi-absorbance readout, Pseudomonas aeruginosa enzyme. purified VIM-2, nitrocefin hydrolysis, epi-absorbance fluorescence. inhibition, % at 5.6 µM. 290,000 tested, 0.89% active. AID 1527, 2009;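 active = inhibition above the mean of all tested compounds plus 3 SD, cutoff set per screening run, cut at about 7.5% in these data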;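 also: red hydrolysis product quenches plate fluorescence so inhibitors raise well fluorescence; 0% = enzyme with DMSO and 100% = DMSO without enzyme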
dFosB act-2: activators of mouse delta FosB DNA binding, confirmation, biochemical, fluorescence polarization, TAMRA-CDK5 oligo, cherry-picked samples; shares compounds with dFosB act-1; purified delta FosB; normalised: neutral wells 0, positive control 100; activation, % at 24.9 µM; 2,400 tested, under 10 active;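 active = highest replicate activation at or above 34% and every replicate reaching that threshold; inconclusive = meets only one of the two criteria; inactive = meets neither criterion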;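 also: higher polarization means more probe DNA bound by delta FosB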
* hit, by the source's call; ? = inconclusive; . = not tested or not shown. Sampled rows, rich in hits. Any-hit rate of the full collection: about 2.5%.

SMILES	dFosB act-1	HTR2A ag	IMP-1 inhibitor	VIM-2 inhibitor	dFosB act-2
O=C(OCCN1C(=O)c2ccccc2C1=O)c1ccco1	-10	3	0	1	.
Cc1ccc(O)c(C(=O)c2cnn(C(=O)c3cccc(S(=O)(=O)N(C)C)c3)c2)c1	13	-6	.	.	.
CC(=O)c1sc(NC(=O)c2ccc(F)cc2)nc1-c1ccccc1	25*	0	-4	-6	7
O=C(CCCn1c(=O)c2cccn2c2cccnc21)N1CCN(c2ccccc2F)CC1	-7	4	-1	1	.
COc1cccc(CNC(=O)CCc2nc3cc(S(=O)(=O)N4CCOCC4)ccc3n2C)c1	-5	1	.	.	.
O=C(Nc1ccccc1Br)C1CCN(S(=O)(=O)c2cccs2)CC1	-4	-2	.	.	.
COc1ccc(/C=N/NC(=O)c2cc(-c3ccc4c(c3)OCO4)n[nH]2)cc1OC	73*	-2	-4	-3	-4
COc1ccc(-c2csc(NC(=S)NC(=O)c3ccco3)n2)cc1	47*	2	-3	-2	-4
NNC(=O)c1cc(C23CC4CC(CC(C4)C2)C3)[nH]n1	0	-5	-5	-4	.
CCc1cccc(NC(=O)CC2Oc3ccccc3NC2=O)c1 (stereo not drawn)	21*	8	-1	-1	0
COc1cc2c(cc1OC)CN(C(=O)c1ccc(Cl)c(S(=O)(=O)N3CCCC3)c1)CC2	-7	-2	.	.	.
COc1ccc(NC(=O)Cn2cc(C(=O)c3ccco3)c3ccccc32)cc1	45*	3	-1	-3	2
COC(=O)Nc1ccc(S(=O)(=O)NNC(=O)c2c(O)c3ccccc3n(C)c2=O)cc1	41*	-7	-6	-4	0
CN1OC[C@@H]2CN(Cc3ccccc3)[C@H](c3cccc(-c4ccc(C#N)cc4)c3)C[C@@H]21	-15	-1	.	.	.
c1ccc(CNc2nc(-c3cccs3)nc3ccccc23)cc1	17*	-6	-2	-2	2
O=C(c1cccc(NS(=O)(=O)c2cccc(C(F)(F)F)c2)c1)N1CCOCC1	-4	7	-3	2	.
COc1ccc(-c2cc(=O)oc3c(C)c(OC(C)C(=O)Nc4ccc(CN5CCOCC5)cc4)ccc23)cc1 (stereo not drawn)	43*	-7	0	3	7
Cc1cc(N)ccc1NC(=O)CN1CCOCC1	-4	-1	-4	-3	.
Cc1ccc(S(=O)(=O)N2CCN(C(=O)C(Cc3ccccc3)NC(=O)c3ccccc3)CC2)cc1 (stereo not drawn)	23*	-1	.	.	3
O=C(NNc1ccccc1Br)C(O)(c1cccc(C(F)(F)F)c1)c1cccc(C(F)(F)F)c1	1	-1	-3	-2	.
Cc1c(C)n(CC(O)CN2CCCCCC2)c2ccccc12 (stereo not drawn)	-3	-3	-2	-3	.
CCC(=O)c1cn(CC(=O)Nc2cc(C)ccc2C)c2ccccc12	-4	7	-2	-2	.
COc1cc(C2C(C#N)=C(N)OC3=C2C(=O)CC(C)(C)C3)cc2c1OCO2 (stereo not drawn)	-10	6	.	.	.
CC(C)Cc1nnc(NC(=O)CSc2nc(-c3ccccc3)cc(=O)[nH]2)s1	49*	4	-2	0	1
O=C(Cn1cc(Br)ccc1=O)Nc1ccc2c(c1)OCO2	2	-4	.	.	.
SMILES	dFosB act-1	HTR2A ag	IMP-1 inhibitor	VIM-2 inhibitor	dFosB act-2
COc1cccc(C(C)(O)c2nc(-c3ccc(OC)nc3)cs2)c1 (stereo not drawn)	.	3	.	.	.
O=C(CC1S/C(=N/N=C/c2c[nH]c3ccc(OCc4ccccc4)cc23)NC1=O)Nc1ccccc1 (stereo not drawn)	32*	5	-3	-8	4
NS(=O)(=O)c1ccc(CCNC(=O)c2cccc(S(=O)(=O)N3CCc4ccccc43)c2)cc1	.	-2	.	.	.
CC(Oc1ccc2c3c(c(=O)oc2c1)CCCC3)C(=O)NCC1CCC(C(=O)O)CC1 (stereo not drawn)	-2	2	-2	0	.
Cc1cccc(NC2SC(=O)N(c3ccccc3)C2=O)c1 (stereo not drawn)	-3	0	-1	-1	.
O=C(Nc1nc2ccc(F)cc2s1)c1ccc(N2CCCC2=O)cc1	25*	0	.	.	0
CC(=O)NC(c1ccccc1)c1nc(-c2cnc3ccccc3c2)cs1 (stereo not drawn)	.	3	.	.	.
CCCCOc1ccccc1NC(=O)Cn1c(-c2nonc2N)nc2ccccc21	74*	-3	-1	-5	2
Cc1cc(C)c(C)c(S(=O)(=O)NCC(=O)NCC2CCCCC2)c1C	-10	-10	-2	3	.
COc1cc(NC(=O)c2cc(S(=O)(=O)N3CCCCC3)c[nH]2)cc(OC)c1	100*	-1	0	-1	-1
CC(OC(=O)c1cc(-c2cccnc2)nc2ccccc12)C(=O)Nc1ccc2ccccc2c1 (stereo not drawn)	44*	2	-4	-4	7
O=C(Nc1ccc(NS(=O)(=O)c2ccccc2)cc1)c1ccc(Cl)cc1	26*	4	-1	2	1
O=C(Nc1ccc(-c2cc3ccccc3oc2=O)c(Cl)c1)c1cccnc1	84*	-1	-2	-3	3
CN1CCN(S(=O)(=O)c2ccc(Cl)cc2)CC1	-2	-4	1	2	.
Cc1cc(C)c2sc(N(CCN(C)C)C(=O)c3ccc4ccccc4c3)nc2c1	39*	-8	-4	-4	6
Cc1cccc(NC(=O)Cn2c(=O)n(CCC(=O)NC3CCCC3)c(=O)c3ccccc32)c1	42*	2	-3	-1	1
CCOC(=O)c1c(CSC(=N)N)n(-c2ccccc2)c2cc(Br)c(OC(C)=O)cc12	30*	-9	-2	-1	?
CCOc1ccc(CCNC(=O)Cn2c(-c3nonc3N)nc3ccccc32)cc1OCC	24*	-1	0	0	-1
COC(=O)[C@H](C)N(Cc1ccc(Cl)c(Cl)c1)S(=O)(=O)CCN1CCN(c2ccccc2)CC1	2	-1	.	.	.
COC1=CC(=O)OC(c2ccc(C#N)cc2)C1 (stereo not drawn)	.	-1	.	.	.
O=C1COc2ccc(C(=O)CSc3nnc(NCc4ccccc4)s3)cc2N1	43*	-4	-3	-3	1

Screens: PubChem BioAssay, several laboratories
